Test results reported in ChEMBL document CHEMBL4261552, “4-Hydroxy-N-[3,5-bis(trifluoromethyl)phenyl]-1,2,5-thiadiazole-3-carboxamide: a novel inhibitor of the canonical NF-κB cascade” (Medchemcomm, 2017).
Activity calls are given as the source filed them. The calls are words filed in the database; no cut-off is given here.

What was measured:
[1] = molecular target: T1, Inhibitor of nuclear factor kappa-B kinase subunit beta (Homo sapiens) (UniProt O14920); test: Inhibition of human IKKbeta at 100 uM using ERLLDDRHDSGLDSMKDEE as substrate after 60 mins in presence of ATP by ADP-Glo kinase assay relative to control
T1 sequence (whole entry): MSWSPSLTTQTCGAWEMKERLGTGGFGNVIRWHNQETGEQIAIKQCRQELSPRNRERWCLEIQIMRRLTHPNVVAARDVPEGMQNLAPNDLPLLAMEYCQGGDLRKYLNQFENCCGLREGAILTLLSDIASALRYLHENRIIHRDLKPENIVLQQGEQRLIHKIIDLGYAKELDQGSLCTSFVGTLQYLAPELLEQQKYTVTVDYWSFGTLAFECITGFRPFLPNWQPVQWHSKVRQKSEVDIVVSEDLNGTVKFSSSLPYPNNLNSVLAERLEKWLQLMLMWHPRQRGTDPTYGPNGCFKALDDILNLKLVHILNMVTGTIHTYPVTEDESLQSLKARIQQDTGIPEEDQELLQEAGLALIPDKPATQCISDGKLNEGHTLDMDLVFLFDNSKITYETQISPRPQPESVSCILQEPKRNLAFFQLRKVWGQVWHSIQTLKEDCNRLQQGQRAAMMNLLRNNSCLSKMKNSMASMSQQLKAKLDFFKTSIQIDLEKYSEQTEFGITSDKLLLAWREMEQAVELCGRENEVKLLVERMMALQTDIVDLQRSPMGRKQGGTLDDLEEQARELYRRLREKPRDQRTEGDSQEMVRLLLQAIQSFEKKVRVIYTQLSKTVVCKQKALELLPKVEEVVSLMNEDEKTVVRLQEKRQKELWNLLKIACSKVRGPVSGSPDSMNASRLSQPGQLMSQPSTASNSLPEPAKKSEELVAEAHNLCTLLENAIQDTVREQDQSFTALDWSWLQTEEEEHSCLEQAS

[2] = molecular target: T1, Inhibitor of nuclear factor kappa-B kinase subunit beta (Homo sapiens); test: Induction of IKKbeta phosphorylation at S177/181 residues in TNFalpha-stimulated human Jurkat cells at 10 uM preincubated for 60 mins followed by TNFalpha-stimulation for 20 mins by immunoblot analysis; type: cell-based
How it was run: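 Jurkat E6.1 cells in X-VIVO 15 with 10% FBS, passages 5–10, were pretreated 60 min with 10 µM compound (DMSO vehicle), then stimulated 20 min with TNFα 15 ng/mL. Lysates were made with protease and phosphatase inhibitors, 20 µg/lane was run on 12% SDS-PAGE, and IKKα/IKKβ phosphorylation was detected by immunoblot with ECL. Three independent experiments were run.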

O=C(Nc1cc(C(F)(F)F)cc(C(F)(F)F)c1)c1cc(Cl)ccc1O [IMD-0354]
inhibition [1]: 5.43%
Activity [2]: Active
